# Test results reported in PMC6716794 (Biochemistry, 2019).
# “Also recorded” adds a separate entry of the source.
# Columns and labels:
# [1] = biological target: T1, ProT (prothrombin), pro-ABE I (Homo sapiens, UniProt P00734); assay: 1D and 2D 1H,15N-HSQC NMR titration with ProT; format: binding; settings: [15N]-labeled at F55, K51, E53, D58 and E60; pH 6.5, 25 °C
# Outline: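 Human plasma prothrombin buffer-exchanged into NMR buffer (25 mM H3PO4, 150 mM NaCl, 0.2 mM EDTA, pH 6.5). 15N-labeled PAR1 peptide held constant at 50 μM while protein was serially diluted from 115 or 150 μM. 1D/2D 1H,15N-HSQC shifts were fitted to a quadratic binding equation for KD, with Monte-Carlo errors assuming 10% dilution error. Titrations were run at least in duplicate.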
# [2] = biological target: T1, ProT (prothrombin), pro-ABE I; assay: 1D proton line broadening with ProT; format: binding; settings: NMR buffer pH 6.5, 25 °C
# Outline: (§1)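 Human plasma proteins: prothrombin, and thrombin blocked with PPACK (4:1 PPACK:thrombin, 37 °C, 30 min). Both were exchanged by ultrafiltration into NMR buffer (25 mM H3PO4, 150 mM NaCl, 0.2 mM EDTA, pH 6.5), and concentrations were set by E1%280 (13.8 prothrombin, 18.3 thrombin). Peptide at about 10-fold excess. Peptide 1H spectra were compared with and without enzyme.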
# PPACK-thrombin, ABE I = assay: 1D proton line broadening with PPACK-thrombin; format: binding, human; settings: NMR buffer pH 6.5, 25 °C
# Outline: as §1
# thrombin ABE I = settings: ligand bound to ABE II; cited from earlier work
substance,measurement,setting,value
"PAR1G (49–62, P54G): weak binding PAR1 variant, residues 49–62 with P54G (NDKYEGFWEDEEKN; UniProt P25116 49-62, looked up, fragment P54G)",Binding with pro-ABE I on ProT,[1],very weak binding with pro-ABE I on ProT
same,1D proton line broadening with ProT (PAR1G),[2]; 830 μM PAR1G with 83 μM ProT,1D proton line broadening could still be observed
same,1D proton line broadening with mature thrombin (PAR1G),"PPACK-thrombin, ABE I; 870 μM PAR1G with 87 μM PPACK-thrombin",increased further with the mature thrombin; also recorded: the interactions increased upon formation of mature thrombin
"GpIbα: platelet receptor glycoprotein GpIbα, binds thrombin ABE II",Effect on affinity of thrombomodulin TM456 for thrombin ABE I,thrombin ABE I,the affinity of thrombomodulin TM456 for ABE I decreases
"PAR1P (49–62, P54): native PAR1 sequence peptide, residues 49–62, P54 (NDKYEPFWEDEEKN; UniProt P25116 49-62, looked up, fragment)",1D proton line broadening with ProT (PAR1P),"[2]; 780 μM PAR1P with 59 μM ProT, residues D50, K51, E53, F55, D58, E60",Substantial amide proton peak broadening; also recorded: moderate interactions with ProT
same,1D proton line broadening with PPACK-thrombin (PAR1P),"PPACK-thrombin, ABE I; 900 μM PAR1P with 97 μM PPACK-thrombin",increase in line broadening; also recorded: the interactions increased upon formation of mature thrombin
